Test [1] relates to Mus musculus. Nature of the test: Compound was evaluated for protective dose against the […] UC-76 lethal infection following po administration in mouse. It counts as functional. To be noted: read-out: PD50. Summed up: (§1)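 Acute lethal systemic infection in female Charles River CD-1 mice (18–22 g), challenged intraperitoneally with an estimated 100 median lethal dose in 5% hog gastric mucin. Single doses in a twofold rising series were given with the challenge, sc as aqueous solution or po by gavage in 5% gum acacia. PD50 (mg/kg) was estimated by log probit from survival of eight mice per dose.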

The next test concerns Enterobacter cloacae. Kind of test: Compound was tested for inhibition of the gram-negative organism […] HA 2646. It counts as functional.
Test [2] has as its system Mus musculus. Nature of the test: Compound was evaluated for protective dose against Streptococcus pneumoniae SV-1 lethal infection following sc administration. It counts as functional. To be noted: read-out: PD50. Summed up: (§2)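 Female Charles River CD-1 mice (18–22 g) were challenged intraperitoneally with an estimated 100 median lethal dose in tryptic soy broth. Single doses, in a twofold rising series, were given at the same time as challenge: subcutaneously as aqueous solution, or orally by gavage in 5% gum acacia. Survival in groups of eight mice per dose gave PD50 (mg/kg) by log probit.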

Test [3] concerns Mus musculus. Nature of the test: Compound was evaluated for protective dose against the […] UC-76 lethal infection following sc administration in mouse. Type of test: functional. The note with it: read-out: PD50. The method, boiled down: as §1
Test [4] concerns the target DNA gyrase (Escherichia coli) (UniProt P0AES6+P0AES4). Kind of test: Inhibition of DNA gyrase of Escherichia coli H560 cells. The method, boiled down: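 DNA gyrase purified from Escherichia coli H560 cells. Cleavage assay: drug-gyrase-DNA complex denatured, converting closed circular DNA to linear DNA. Linear DNA resolved by gel electrophoresis and stained with ethidium bromide. Value is the minimum drug concentration (µg/mL) giving linear DNA at an intensity relative to oxolinic acid at 10 µg/mL. Aqueous drug stocks made up in 0.1 N NaOH or KOH.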

Test [5] relates to Pseudomonas aeruginosa. Kind of test: (§3) Compound was tested for inhibition of the gram-negative organism Pseudomonas aeruginosa UI-18. It counts as functional. Summed up: (§4)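 MICs read in standard microdilution (microtitration) format against a panel of 10 bacterial organisms; values in µg/mL.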
The subject of test [6] is Mus musculus. Nature of the test: Compound was evaluated for protective dose against the Streptococcus pneumoniae SV-1 lethal infection following po administration. It counts as functional. The note with it: read-out: PD50. The method, boiled down: as §2
Test [7] relates to Escherichia coli. Kind of test: (§5) Compound was tested for inhibition of the gram-negative organism Escherichia coli H560. Type of test: functional. Summed up:
as §4

In test [8] the test system is Enterococcus faecalis. Nature of the test: (§6) Compound was tested for inhibition of the […] organism Streptococcus faecalis MGH-2. Type of test: functional. Summed up:
as §4

Test [9] deals with Escherichia coli. Kind of test: (§7) Compound was tested for inhibition of the gram-negative organism Escherichia coli vogel. It counts as functional. Summed up:
as §4

Test [10] has as its system Klebsiella pneumoniae. Kind of test: (§8) Compound was tested for inhibition of the gram-negative organism Klebsiella pneumoniae MGH-2. It counts as functional. Summed up: as §4
Test [11] deals with Staphylococcus aureus. Nature of the test: (§9) Compound was tested for inhibition of the […] organism […] H228. It counts as functional. Summed up: as §4
For test [12], the system named is Streptococcus pneumoniae. Kind of test: (§10) Compound was tested for inhibition of the […] organism Streptococcus pneumoniae SV-1. It counts as functional. The method, boiled down:
as §4

Test [13] concerns Mus musculus. Kind of test: Compound was evaluated for protective dose against the Escherichia coli vogel lethal infection following sc administration in mouse. It counts as functional. The note with it: read-out: PD50. The method, boiled down:
as §1

For test [14], the system named is Streptococcus pyogenes. Kind of test: (§11) Compound was tested for inhibition of the […] organism Streptococcus pyogenes C203. Type of test: functional. Summed up: as §4
The test system of test [15] is Providencia rettgeri. Kind of test: (§12) Compound was tested for inhibition of the gram-negative organism Providencia rettgeri H1771. Type of test: functional. The method, boiled down: as §4
The subject of test [16] is Staphylococcus aureus. Nature of the test: (§13) Compound was tested for inhibition of the […] organism […] UC-76. Type of test: functional. Summed up:
as §4

Test [17] has as its system Mus musculus. Nature of the test: Compound was evaluated for protective dose against the Escherichia coli vogel lethal infection following peroral administration in mouse. Type of test: functional. To be noted: po, read-out: PD50. Summed up:
as §1

Test [18] concerns Enterococcus faecalis. The description is as §6. Type of test: functional. This is another data set of the same source.
Test [19] deals with Pseudomonas aeruginosa. Described as §3. Type of test: functional. This is another data set of the same source.
Test [20] has as its system Klebsiella pneumoniae. Described as §8. It counts as functional. The source holds these as a separate data set.
In test [21] the test system is Streptococcus pyogenes. Described as §11. Type of test: functional. The source holds these as a separate data set.
Test [22] has as its system Streptococcus pneumoniae. The description is as §10. Type of test: functional. This is another data set of the same source.
Test [23] relates to Escherichia coli. Described as §5. It counts as functional. The source holds these as a separate data set.
For test [24], the system named is Escherichia coli. Nature of the test: Compound was tested for inhibition of target enzyme DNA gyrase obtained from Escherichia coli H560 cells. Type of test: functional. Summed up:
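Gyrase isolated from E. coli H560 cells. Drug-gyrase-DNA complex denatured, and closed circular DNA converted to linear DNA. Linear DNA resolved by gel electrophoresis and stained with ethidium bromide. Value is the minimum drug concentration (µg/mL) giving linear DNA at an intensity relative to oxolinic acid at 10 µg/mL. Aqueous drug stocks made in 0.1 N NaOH or KOH.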

Test [25] has as its system Escherichia coli. Described as §7. It counts as functional. The source holds these as a separate data set.
For test [26], the system named is Providencia rettgeri. Described as §12. Type of test: functional. The source holds these as a separate data set.
Test [27] has as its system Staphylococcus aureus. Described as §9. It counts as functional. This is another data set of the same source.
The test system of test [28] is Staphylococcus aureus. Described as §13. It counts as functional. This is another data set of the same source.

The text below walks through data of ChEMBL document CHEMBL1123422, “1-Ethyl-7-[3-[(ethylamino)methyl]-1-pyrrolidinyl]-6,8-difluoro-1,4- dihydro-4-oxo-3-quinoline-carboxylic acid. New quinolone antibacterial with potent gram-positive activity” (1986).

≈ marks a conversion by molar mass, not a printed value.

Usually MIC stands for the lowest concentration that inhibits growth of the organism. Higher therefore signals weaker potency. As to `CCNCC1CCN(c2c(F)cc3c(=O)c(C(=O)O)cn(CC)c3c2F)C1` (stereo unspecified) [MERAFLOXACIN], the ED50 in the test with Mus musculus [1] stood at 2.8 mg/kg; in the test with Mus musculus [2], 4.4 mg/kg; in the test on Mus musculus [3], 1.6 mg/kg; in the test on Mus musculus [6] it was 20 mg/kg; with Mus musculus [13], 1.7 mg/kg; in the test on Mus musculus [17] it was 12 mg/kg. The MIC against Enterobacter cloacae worked out at 0.2 µg/mL (≈ 0.527 µM); against Pseudomonas aeruginosa [5] it was 1.6 µg/mL (≈ 4.22 µM); in the test on Escherichia coli [7] it was 0.1 µg/mL (≈ 0.264 µM); against Enterococcus faecalis [8], 0.1 µg/mL (≈ 0.264 µM); against Escherichia coli [9] it was 0.1 µg/mL (≈ 0.264 µM); against Klebsiella pneumoniae [10] it was 0.2 µg/mL (≈ 0.527 µM). Besides, the minimal inhibitory concentration (MIC) against Staphylococcus aureus [11] came out at 0.1 µg/mL (≈ 0.264 µM); in the test on Streptococcus pneumoniae [12] it was 0.1 µg/mL (≈ 0.264 µM); against Streptococcus pyogenes [14] it was 0.1 µg/mL (≈ 0.264 µM); against Providencia rettgeri [15], 0.4 µg/mL (≈ 1.05 µM); in the test on Staphylococcus aureus [16], 0.05 µg/mL (≈ 0.132 µM). The compound further displayed a Min concentration in test [4] of 2.5 µg/mL.
For `CCn1cc(C(=O)O)c(=O)c2cc(F)c(N3CCNCC3)cc21` [NORFLOXACIN], the ED50 in the test on Mus musculus [1] is 23 mg/kg; in the test with Mus musculus [2], greater than 100 mg/kg; in the test on Mus musculus [3], 15 mg/kg; in the test with Mus musculus [6], 150 mg/kg; with Mus musculus [13] it was 1 mg/kg; in the test on Mus musculus [17], 4 mg/kg. In addition, the MIC amounted to 0.1 µg/mL (≈ 0.313 µM) against Enterobacter cloacae; 1.6 µg/mL (≈ 5.01 µM) in the test with Enterococcus faecalis [18]; 0.2 µg/mL (≈ 0.626 µM) against Pseudomonas aeruginosa [19]; 0.05 µg/mL (≈ 0.157 µM) against Klebsiella pneumoniae [20]; 0.8 µg/mL (≈ 2.51 µM) against Streptococcus pyogenes [21]; 1.6 µg/mL (≈ 5.01 µM) in the test on Streptococcus pneumoniae [22]. For the same compound, the MIC against Escherichia coli [23] was 0.1 µg/mL (≈ 0.313 µM); against Escherichia coli [24], 1 µg/mL (≈ 3.13 µM); in the test on Escherichia coli [25] it was 0.025 µg/mL (≈ 0.0783 µM); against Providencia rettgeri [26], 0.025 µg/mL (≈ 0.0783 µM); against Staphylococcus aureus [27], 0.8 µg/mL (≈ 2.51 µM); with Staphylococcus aureus [28], 0.05 µg/mL (≈ 0.157 µM).
